Results as given in ChEMBL document CHEMBL1157691, “Synthesis and antiproliferative evaluations of certain 2-phenylvinylquinoline (2-styrylquinoline) and 2-furanylvinylquinoline derivatives” (Bioorg Med Chem, 2010).

Legend:
[1] = tested on: MCF7; experiment: Antiproliferative activity against human MCF7 cells after 48 hrs by ATPlite assay; format: functional, cell-based; conditions: MCF7, 48 h
[2] = tested on: MCF7; experiment: Antiproliferative activity against human MCF7 cells assessed as cell survival at 4 ug/mL after 72 hrs by MTS assay relative to control; format: functional; conditions: MCF7, 72 h, read-out: Survival
Summary of the method: (§1)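 Log-phase cells seeded at 5000 cells/mL/well in 24-well format. They were then exposed to test agents at a single concentration of 4.0 μg/mL for 72 h. Growth and viability were read by MTS assay.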

[3] = tested on: NCI-H460; experiment: Antiproliferative activity against human NCI-H460 cells assessed as cell survival at 4 ug/mL after 72 hrs by MTS assay relative to control; format: functional; conditions: NCI-H460, 72 h, read-out: Survival; summary of the method: as §1
[4] = tested on: SF-268; experiment: Antiproliferative activity against human SF268 cells assessed as cell survival at 4 ug/mL after 72 hrs by MTS assay relative to control; format: functional; conditions: SF-268, 72 h, read-out: Survival; summary of the method: as §1
[5] = tested on: LNCaP; experiment: Antiproliferative activity against human LNCAP cells after 48 hrs by ATPlite assay; format: functional, cell-based
[6] = tested on: PC-3; experiment: Antiproliferative activity against human PC3 cells after 48 hrs by ATPlite assay; format: functional, cell-based; conditions: PC-3, 48 h
[7] = Growth inhibition of human NCI60 cells; format: functional

## CO/N=C(\C)c1ccc(Nc2cc(/C=C/c3ccc([N+](=O)[O-])o3)nc3ccccc23)cc1
[1]
  IC50: 400 nM
[2]
  viability at 4 µg/mL: < 20%
[3]
  viability at 4 µg/mL: < 20%
[4]
  viability at 4 µg/mL: < 20%
[5]
  IC50: 1040 nM
[6]
  IC50: 520 nM

## COc1cccc2c(Cl)cc(/C=C/c3ccccc3)nc12
[2]
  viability at 4 µg/mL: 99%
[3]
  viability at 4 µg/mL: 109%
[4]
  viability at 4 µg/mL: 81%

## CC(=O)c1ccc(Nc2cc(/C=C/c3ccc([N+](=O)[O-])o3)nc3ccccc23)cc1
[1]
  IC50: 430 nM
[2]
  viability at 4 µg/mL: < 20%
[3]
  viability at 4 µg/mL: < 20%
[4]
  viability at 4 µg/mL: < 20%
[5]
  IC50: 4120 nM
[6]
  IC50: 450 nM

## Oc1cccc2ccc(/C=C/c3ccccc3)nc12
[2]
  viability at 4 µg/mL: 110%
[3]
  viability at 4 µg/mL: 55%
[4]
  viability at 4 µg/mL: 72%

## Oc1ccc(/C=C/c2ccc3cccc(O)c3n2)cc1
[2]
  viability at 4 µg/mL: 108%
[3]
  viability at 4 µg/mL: 52%
[4]
  viability at 4 µg/mL: 78%

## Oc1cccc2ccc(/C=C/c3ccc(F)cc3)nc12
[2]
  viability at 4 µg/mL: 103%
[3]
  viability at 4 µg/mL: 66%
[4]
  viability at 4 µg/mL: 82%

## Oc1cccc2ccc(/C=C/c3cccnc3)nc12
[2]
  viability at 4 µg/mL: 115%
[3]
  viability at 4 µg/mL: 63%
[4]
  viability at 4 µg/mL: 89%

## COc1cc(NS(C)(=O)=O)ccc1Nc1c2ccccc2nc2ccccc12 [AMSACRINE]
[7]
  GI50: 440 nM

## Oc1cccc(/C=C/c2ccc3cccc(O)c3n2)c1O
[2]
  viability at 4 µg/mL: 95%
[3]
  viability at 4 µg/mL: 53%
[4]
  viability at 4 µg/mL: 52%

## C/C(=N\O)c1ccc(Nc2cc(/C=C/c3ccc([N+](=O)[O-])o3)nc3ccccc23)cc1
[1]
  IC50: 250 nM
[2]
  viability at 4 µg/mL: < 20%
[3]
  viability at 4 µg/mL: < 20%
[4]
  viability at 4 µg/mL: < 20%
[5]
  IC50: 950 nM
[6]
  IC50: 190 nM

## Oc1cccc2ccc(/C=C/c3ccco3)nc12
[2]
  viability at 4 µg/mL: 110%
[3]
  viability at 4 µg/mL: 70%
[4]
  viability at 4 µg/mL: 76%

## COc1cccc2c(O)cc(/C=C/c3ccccc3)nc12
[2]
  viability at 4 µg/mL: 104%
[3]
  viability at 4 µg/mL: 111%
[4]
  viability at 4 µg/mL: 119%

## C/C(=N/O)c1ccc(Nc2cc(/C=C/c3ccccc3)nc3ccccc23)cc1
[2]
  viability at 4 µg/mL: 54%
[3]
  viability at 4 µg/mL: 67%
[4]
  viability at 4 µg/mL: 90%

## COc1cccc2c(Nc3ccc(/C(C)=N\O)cc3)cc(/C=C/c3ccccc3)nc12
[2]
  viability at 4 µg/mL: 40%
[3]
  viability at 4 µg/mL: < 20%
[4]
  viability at 4 µg/mL: 63%

## CC(=O)c1ccc(Nc2c3ccccc3nc3occc23)cc1
[7]
  GI50: 25 nM

## CO/N=C(/C)c1ccc(Nc2cc(/C=C/c3ccccc3)nc3c(OC)cccc23)cc1
[2]
  viability at 4 µg/mL: 97%
[3]
  viability at 4 µg/mL: 87%
[4]
  viability at 4 µg/mL: 97%

## COc1cccc2c1C(=O)c1c(O)c3c(c(O)c1C2=O)C[C@@](O)(C(C)=O)C[C@@H]3O[C@H]1C[C@H](N)[C@H](O)[C@H](C)O1 [DAUNORUBICIN]
[7]
  GI50: 44 nM

## COc1cccc2c(Nc3ccc(C(C)=O)cc3)cc(/C=C/c3ccccc3)nc12
[2]
  viability at 4 µg/mL: 95%
[3]
  viability at 4 µg/mL: 75%
[4]
  viability at 4 µg/mL: 114%

## Clc1cc(/C=C/c2ccccc2)nc2ccccc12
[2]
  viability at 4 µg/mL: 120%
[3]
  viability at 4 µg/mL: 109%
[4]
  viability at 4 µg/mL: 118%

## O=[N+]([O-])c1ccc(/C=C/c2ccc3cccc(O)c3n2)cc1
[2]
  viability at 4 µg/mL: 89%
[3]
  viability at 4 µg/mL: 52%
[4]
  viability at 4 µg/mL: 77%

## N#Cc1ccc(/C=C/c2ccc3cccc(O)c3n2)cc1
[2]
  viability at 4 µg/mL: 107%
[3]
  viability at 4 µg/mL: 66%
[4]
  viability at 4 µg/mL: 90%

## Oc1cc(/C=C/c2ccccc2)nc2ccccc12
[2]
  viability at 4 µg/mL: 119%
[3]
  viability at 4 µg/mL: 118%
[4]
  viability at 4 µg/mL: 120%

## CC(=O)c1ccc(Nc2cc(/C=C/c3ccccc3)nc3ccccc23)cc1
[2]
  viability at 4 µg/mL: 83%
[3]
  viability at 4 µg/mL: 52%
[4]
  viability at 4 µg/mL: 107%

## CO/N=C(/C)c1ccc(Nc2cc(/C=C/c3ccccc3)nc3ccccc23)cc1
[2]
  viability at 4 µg/mL: 108%
[3]
  viability at 4 µg/mL: 79%
[4]
  viability at 4 µg/mL: 112%
